The record followed here is ChEMBL document CHEMBL2034933, “New quinazolinone-pyrimidine hybrids: synthesis, anti-inflammatory, and ulcerogenicity studies” (Eur J Med Chem, 2012).

For series [1], the system named is Rattus norvegicus. Put plainly: Ulcerogenic activity in fasted albino rat assessed as ulcer index at 50 mg/kg po administered qd for 3 days measured on day 4. Format: toxicity, organism-based. Further details: dose 50 mg/kg, route oral. Particulars: in vivo, 72 h. Put shortly:
(§1)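 Albino rats of both sexes (120–150 g), five per group, fasted 20 h, then dosed orally in 1% Tween (test agents 100 mg/kg, celecoxib and diclofenac sodium 50 mg/kg). Feeding cycle: 2 h fast, 2 h feed, 20 h fast, repeated with doses on days 2 and 3. Ulcers scored 0–4. Ulcer index = %incidence/10 + mean ulcer number + mean severity.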

A further series is filed under the species Ovis aries. Put plainly: Selectivity ratio of IC50 for ovine COX2 to ovine COX1. Put shortly: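 Ovine COX-1 and COX-2 inhibition measured with a commercial COX inhibitor screening kit following the Gierse et al. method. Selectivity expressed as the ratio IC50(COX-2)/IC50(COX-1).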
The subject of series [2] is Rattus norvegicus. Nature of the series: Antiinflammatory activity in albino rat assessed as inhibition of carrageenan-induced paw edema at 100 mg/kg, po administered 1 hr prior to carrageenan-challenge measured after 0.5 hrs. Format: functional. In a few lines:
(§2)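 Adult albino rats of both sexes (120–150 g), pre-hydrated with 3 ml water by gavage, five per group. Test agents suspended in distilled water with a few drops of Tween 80, given orally 1 h before sub-plantar injection of 50 µl 1% carrageenan into the right hind paw. Dial-gauge paw thickness taken at 0.5, 1, 2 and 3 h, with the left paw as reference. % inhibition = (Wc−Wt)/Wc × 100 against saline/Tween 80 controls.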

For series [3], the system named is Rattus norvegicus. Put plainly: Antiinflammatory activity in albino rat assessed as inhibition of carrageenan-induced paw edema at 100 mg/kg, po administered 1 hr prior to carrageenan-challenge measured after 1 hr. It is filed as functional. Put shortly:
as §2
Background: Carrageenan injected into the paw causes an acute inflammation.

Series [4] relates to Rattus norvegicus. Nature of the series: Antiinflammatory activity in albino rat assessed as inhibition of carrageenan-induced paw edema at 100 mg/kg, po administered 1 hr prior to carrageenan-challenge measured after 2 hrs. Format: functional. In a few lines:
as §2

The subject of series [5] is Rattus norvegicus. Nature of the series: Antiinflammatory activity in albino rat assessed as inhibition of carrageenan-induced paw edema at 100 mg/kg, po administered 1 hr prior to carrageenan-challenge measured after 3 hrs. It is filed as functional. Put shortly: as §2
Series [6] relates to Rattus norvegicus. Put plainly: Antiinflammatory activity in albino rat assessed as inhibition of carrageenan-induced paw edema at 50 mg/kg, po administered 1 hr prior to carrageenan-challenge measured after 3 hrs. Format: functional. In a few lines:
as §2

Series [7] deals with Rattus norvegicus. Nature of the series: Antiinflammatory activity in albino rat assessed as inhibition of carrageenan-induced paw edema at 200 mg/kg, po administered 1 hr prior to carrageenan-challenge measured after 3 hrs. It is filed as functional. In a few lines: (§3)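 Carrageenan rat paw oedema (albino rats of both sexes, 120–150 g), oral dosing in Tween 80 suspension 1 h before 50 µl 1% carrageenan sub-plantar injection. Inhibition read at 3 h over a three-dose series (50, 100, 200 mg/kg for test agents; 20, 50, 100 mg/kg for diclofenac sodium). IC50 given in mg/kg and µmol/kg.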

Series [8] deals with Rattus norvegicus. Put plainly: Antiinflammatory activity in po dosed albino rat assessed as inhibition of carrageenan-induced paw edema administered 1 hr prior to carrageenan-challenge measured after 3 hrs. It is filed as functional, organism-based. In a few lines: as §3
Series [9] relates to Rattus norvegicus. Nature of the series: Antiinflammatory activity in po dosed albino rat assessed as inhibition of carrageenan-induced paw edema administered 1 hr prior to carrageenan-challenge relative to diclophenac. Format: functional.
In series [10] the test system is Rattus norvegicus. Nature of the series: Ulcerogenic activity in fasted albino rat assessed as ulcer index at 100 mg/kg po administered qd for 3 days measured on day 4. It is filed as toxicity, organism-based. Also noted: dose 100 mg/kg, route oral. The following applies: in vivo, 72 h. In a few lines:
as §1

Series [11] has as its system Rattus norvegicus. Nature of the series: Antiinflammatory activity in albino rat assessed as inhibition of carrageenan-induced paw edema at 50 mg/kg, po administered 1 hr prior to carrageenan-challenge measured after 0.5 hrs. It is filed as functional. In a few lines:
as §2

For series [12], the system named is Rattus norvegicus. Nature of the series: Antiinflammatory activity in albino rat assessed as inhibition of carrageenan-induced paw edema at 50 mg/kg, po administered 1 hr prior to carrageenan-challenge measured after 1 hr. Format: functional. In a few lines: as §2
The subject of series [13] is Rattus norvegicus. Put plainly: Antiinflammatory activity in albino rat assessed as inhibition of carrageenan-induced paw edema at 50 mg/kg, po administered 1 hr prior to carrageenan-challenge measured after 2 hrs. Format: functional. In a few lines:
as §2

Series [14] relates to Rattus norvegicus. Put plainly: Antiinflammatory activity in albino rat assessed as inhibition of carrageenan-induced paw edema at 20 mg/kg, po administered 1 hr prior to carrageenan-challenge measured after 3 hrs. Format: functional. Put shortly:
as §3

SMILES strings stand for the structures.

Broadly, the inhibition in vivo is the percentage by which the read-out fell short of the control.

As for `Cc1ccc(-c2cc(C(F)(F)F)nn2-c2ccc(S(N)(=O)=O)cc2)cc1` [CELECOXIB], the UI in the series with Rattus norvegicus [1] is given as 12.51. Besides, the Ratio IC50 in the series filed under Ovis aries was found to be 0.02.
For `N#Cc1c(Nc2ccc(O)cc2)nc(SCC(=O)Nn2c(COc3ccc(Cl)cc3Cl)nc3ccccc3c2=O)nc1-c1ccc(O)cc1`, the inhibition in vivo at 100 mg/kg amounted to 80.8% in the series on Rattus norvegicus [2], 86.4% in the series with Rattus norvegicus [3], 86.8% in the series with Rattus norvegicus [4] and 86.8% in the series with Rattus norvegicus [5]. The inhibition in vivo at 50 mg/kg in the series on Rattus norvegicus [6] came out at 56.1%. The inhibition in vivo at 200 mg/kg in the series on Rattus norvegicus [7] is 91.2%. In addition, the IC50 in the series with Rattus norvegicus [8] worked out at 88.27 mg/kg. In addition, the “inhibition (INH)” value in the series on Rattus norvegicus [9] is recorded as greater than 90%. Also, the UI in the series on Rattus norvegicus [10] is listed as 14.22. For the same compound, the Ratio IC50 in the series filed under Ovis aries was 7.3.
Take `O=C([O-])Cc1ccccc1Nc1c(Cl)cccc1Cl.[Na+]` [DICLOFENAC SODIUM]: the inhibition in vivo at 100 mg/kg in the series with Rattus norvegicus [5] is 91.2%. For the same compound, the inhibition in vivo at 50 mg/kg in the series on Rattus norvegicus [11] is 76.9%; in the series on Rattus norvegicus [12], 83.6%; with Rattus norvegicus [13], 87.7%; in the series on Rattus norvegicus [6], 87.3%. In addition, in the series on Rattus norvegicus [14], the inhibition in vivo at 20 mg/kg turned out to be 42.2%. In the series with Rattus norvegicus [8], the IC50 amounted to 45.01 mg/kg. Further, the UI with Rattus norvegicus [1] was determined as 17.02.
